Measurements reported in ChEMBL document CHEMBL4819119, “Design and evaluation of 1,2,3-dithiazoles and fused 1,2,4-dithiazines as anti-cancer agents” (Bioorg Med Chem Lett, 2021).

Tests used:
A-431 = assay: Cytotoxicity against human A-431 cells assessed as reduction in cell viability incubated for 72 hrs by alamar blue assay; assay type: functional, cell-based; settings: A-431, 72 h
Outline: (§1)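 Cells seeded in 384-well plates and dosed 24 h after plating, in quadruplicate. Viability was read by alamarBlue fluorescence at 72 h. IC50 came from nonlinear regression as the mean of 4 replicates. Growth media carried 10% FBS and 1% pen/strep: UCH1/UCH2 in 4:1 IMDM:RPMI-1640 in gel-coated flasks; A431, PANC1 and WS1 in DMEM; DU145 and MCF7 in MEM; 5637 in RPMI-1640.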

MCF7 = assay: Cytotoxicity against human MCF7 cells assessed as reduction in cell viability incubated for 72 hrs by alamar blue assay; assay type: functional, cell-based; settings: MCF7, 72 h; outline: as §1
[1] = Cytotoxicity against human UCH2 cells assessed as reduction in cell viability incubated for 72 hrs by alamar blue assay; assay type: functional, cell-based; settings: UCH2, 72 h; outline: as §1
[2] = Cytotoxicity against human UCH1 cells assessed as reduction in cell viability incubated for 72 hrs by alamar blue assay; assay type: functional, cell-based; settings: UCH1, 72 h; outline: as §1
[3] = Cytotoxicity against human WS1 cells assessed as reduction in cell viability incubated for 72 hrs by alamar blue assay; assay type: cell-based; settings: WS1, 72 h; outline: as §1
5637 = assay: Cytotoxicity against human 5637 cells assessed as reduction in cell viability incubated for 72 hrs by alamar blue assay; assay type: functional, cell-based; settings: Homo sapiens, 5637, 72 h; outline: as §1
DU-145 = assay: Cytotoxicity against human DU-145 cells assessed as reduction in cell viability incubated for 72 hrs by alamar blue assay; assay type: functional, cell-based; settings: DU-145, 72 h; outline: as §1
PANC-1 = assay: Cytotoxicity against human PANC1 cells assessed as reduction in cell viability incubated for 72 hrs by alamar blue assay; assay type: functional, cell-based; settings: PANC-1, 72 h; outline: as §1
[4] = test system: Feline immunodeficiency virus; assay: Antiviral activity against Feline immunodeficiency virus; assay type: functional, organism-based

Structure (SMILES) | IC50 (A-431) [µM] | IC50 (MCF7) [µM] | IC50 [1] [µM] | IC50 [2] [µM] | IC50 [3] [µM] | IC50 5637 [µM] | IC50 (DU-145) [µM] | IC50 (PANC-1) [µM] | EC50 [4] [µM]
Clc1nss/c1=N\c1ccc(Br)cc1 | > 100 | 11 | 51 | 43 | > 100 | 36 | 48 | 35 | –
Clc1nss/c1=N\c1nccs1 | 17 | 45 | 22 | 10 | 24 | 15 | 8.1 | 24 | –
Cc1cc(/N=c2\ssnc2Cl)n[nH]1 | 69 | 18 | 18 | 33 | 40 | 20 | 14 | 27 | –
CCOC(=O)c1c2nssc-2c(Cl)c1Cl | – | – | – | – | – | – | – | – | 0.31
CCOC(=O)c1c2n[se]sc-2c(Cl)c1Cl | – | – | – | – | – | – | – | – | 0.082
Cc1nn(C)c2c1SSC(C#N)=N2 | > 100 | > 100 | > 100 | > 100 | > 100 | 81 | 40 | > 100 | –
N#Cc1cc(Br)ccc1/N=c1\ssnc1N1CCN(CCCl)CC1 | > 100 | 4.1 | 23 | 32 | > 100 | 8 | 15 | 18 | –
Clc1nss/c1=N\c1cccc(Br)c1 | > 100 | 6.7 | 59 | 40 | 94 | 53 | 27 | 38 | –
N#CC1=Nc2c(c(-c3ccccc3)nn2-c2ccccc2)SS1 | 72 | 36 | 68 | 55 | > 100 | 14 | 16 | 75 | –
CSc1ccc(/N=c2\ssnc2Cl)cc1 | 51 | 36 | 37 | 38 | 66 | 34 | 14 | 86 | –
N#CSCCN1CCN(c2nssc2=O)CC1 | 25 | 5.4 | 14 | 12 | 17 | 39 | 3.3 | 11 | –
O=C(OCCN1CCN(c2nss/c2=N\c2ccccc2)CC1)c1ccccc1 | 36 | 17 | 34 | 23 | 38 | 13 | 30 | 60 | –
Cc1cc(OC(F)(F)F)ccc1/N=c1\ssnc1Cl | > 100 | 43 | 87 | 57 | > 100 | 47 | 18 | 76 | –
c1ccc(/N=c2\ssnc2N2CCN(CCNc3ccccc3)CC2)cc1 | 87 | 10 | 21 | 25 | 55 | 18 | 55 | 67 | –
O=S(=O)(Nc1nccs1)c1ccc(/N=c2\ssnc2Cl)cc1 | > 100 | 49 | 36 | 30 | > 100 | 27 | 92 | 97 | –
Clc1nss/c1=N\c1cc(-c2ccccc2)n[nH]1 | > 100 | 9.3 | 38 | 59 | > 100 | 16 | 11 | 23 | –
O=C1c2ccccc2C(=O)N1CCN1CCN(c2nssc2=S)CC1 | > 100 | 51 | > 100 | 46 | > 100 | 25 | 23 | 73 | –
Cc1cc(/N=c2\ssnc2Cl)n(Cc2ccccc2)n1 | 27 | 18 | 30 | 33 | 15 | 2.1 | 10 | 26 | –
